High-throughput results from PubChem BioAssay.
Compounds with a hit are over-represented: about 1.8% of the library has one in this group of screens.
PERK inh: inhibitors of human PERK kinase; CHO PERK-DD fusion, SEAP luminescence translation reporter; inhibition, % at 5.6 µM; 220,000 compounds, 0.17% hits; AID 1416;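 active means inhibition above the mean inhibition of all tested compounds plus 3 SD, set separately per screening campaign, cut at about 2.9% in these data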;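 further: PERK kinase domain activated by AP20187 dimerizer at 100 nM; 0% = DMSO with dimerizer and 100% = rapamycin at 8.4 µM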
STAT3 act: activators of IL-6 induced STAT3 signaling; activation (% of control), % at 5.6 µM; AID 871; 190,000 compounds, 0.91% hits; U3A cells, IL-6 STAT3-luciferase reporter, luminescence; 100% = signal with IL-6 EC80 alone;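 active means activation above the screen-wide mean of compound activation plus 3 SD, cut at about 130% in these data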;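 further: 0% = background luminescence of wells with medium and substrate only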
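Material: STAT3-luciferase reporter U3A cells; Probe or stimulus: IL-6 (33 ng/mL); Incubation: compound pre-incubation 1 h before IL-6, then 6 h stimulation at 37 °C; Technique: luminescence from STAT3-driven luciferase reporter; Evaluation: % activation versus median of IL-6-stimulated wells; Controls: IL-6-only high control.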
STAT1 blocker: STAT1 signaling inhibition; NIH 3T3 STAT1-luciferase reporter, IFN-gamma, luminescence; inhibition, % at 5.5 µM; 200,000 compounds, 0.35% hits; AID 920;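 active means inhibition above a set limit, the mean inhibition across all tested compounds plus 3 SD, cut at about 34% in these data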;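 further: 0% = IFN-gamma with DMSO and 100% = IFN-gamma with 300 µM nifuroxazide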
STAT3 inh-1: inhibitors of IL-6 induced STAT3 signaling; U3A cells, IL-6 STAT3-luciferase reporter, luminescence; host cell line lacks STAT1; inhibition, % at 5.5 µM; 190,000 compounds, 0.89% hits;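 active means inhibition above the mean inhibition across all screened compounds plus 3 SD, cut at about 44% in these data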;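 further: 0% = DMSO only wells and 100% = 100 µM nifuroxazide control wells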
STAT3 inh-2: STAT3 inhibition, confirmation assay; AID 1265; U3A cells, IL-6 STAT3 luciferase reporter, luminescence; cell line lacks STAT1; inhibition, % at 5.7 µM; 1,200 compounds, 45% hits; shares compounds with STAT3 inh-1;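 active means inhibition above the hit cutoff computed for the primary STAT3 screen, cut at about 44% in these data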;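 further: 0% = IL-6 plus DMSO and 100% = IL-6 plus nifuroxazide control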
NFkB inh 2: inhibits NF-kappaB, counter-screen to STAT3 inhibitors. shares compounds with STAT3 inh-1. AID 1308. inhibition, % at 5.7 µM. 1,200 compounds, 36% hits. HEK293T NF-kB luciferase reporter, TNF-alpha induced;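 active means inhibition above the mean of solvent-only control wells plus 3 SD, cutoff set per campaign, cut at about 13% in these data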;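 further: 0% = TNF-alpha with DMSO and 100% = TNF-alpha with MG high control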
STAT1 inh 2: inhibits STAT1, counter-screen to STAT3 inhibitors; shares compounds with STAT3 inh-1; NIH 3T3 STAT1-luciferase reporter, IFN-gamma induced, luminescence; inhibition, % at 5.7 µM; 1,200 compounds, 27% hits; AID 1317;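 active means inhibition above the mean plus 3 SD of solvent-only control wells, limit set per screening run, cut at about 16% in these data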;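 further: 0% = DMSO with IFN-gamma and 100% = nifuroxazide control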
* marks the source's active call; other numbers are inactive results; . = not tested or not shown.

SMILES	PERK inh	STAT3 act	STAT1 blocker	STAT3 inh-1	STAT3 inh-2	NFkB inh 2	STAT1 inh 2
COc1ccc(C2C(=O)c3ccccc3C2=O)cc1	1.1	104.9	-2.4	-3.2	.	.	.
CCCCCc1ccc(OCCOCCn2c[n+](C)c3ccccc32)c(CCCCC)c1	0.6	53.9	30.7	56.1*	65.9*	15.7*	22.8*
CCC(=O)N1CCc2cc(S(=O)(=O)Nc3ccc4c(c3)OCCO4)ccc21	-1.4	63.8	21.0	46.6*	34.7	-2.1	12.4
Cc1ccc(-c2nc3cc(NC(=O)C(C)C)ccc3o2)cc1C	0.8	50.4	-105.5	60.7*	14.5	-32.3	-203.5
COc1ccc(OCC(=O)Nc2cc(-c3nn(C)c(=O)c4ccccc34)ccc2OC)cc1	0.3	60.9	26.0	50.8*	47.5*	22.1*	25.3*
CCC(C)[C@@H](C(=O)NCC1CCC(C(=O)O)CC1)n1nnc2ccccc2c1=O (stereo not given in full)	2.9*	105.1	1.8	0.2	.	.	.
NNc1nc2c(-c3ccc(Cl)cc3)nnn2c2ccccc12	0.3	143.6*	-41.3	-54.1	.	.	.
Cc1cc(C(=O)Cn2nc(C(=O)O)c3ccccc3c2=O)c(C)n1CCc1ccc(Cl)cc1	0.9	87.0	2.9	18.1	.	.	.
COc1ccc(-c2nc(CS(=O)CC(=O)NCc3ccco3)c(C)o2)cc1 (stereo not given)	-0.3	96.4	-1.4	12.7	.	.	.
Cc1c2c(nc3ccccc13)CCC(C)C2 (stereo not given)	0.0	88.3	-17.9	14.4	.	.	.
Cc1cc(C(=O)CSc2nc3ccccc3[nH]2)c(C)n1CC1CCCO1 (stereo not given)	0.1	23.3	29.4	97.0*	62.9*	22.3*	-57.2
CN(Cc1ccccc1)C1=CC(=[N+]2CCCC2)CC(C)(C)C1	0.4	.	.	.	.	.	.
CC(=O)c1cccc(NC(=O)c2cnn3ccccc23)c1	0.1	84.6	-32.3	26.5	.	.	.
CC(=O)c1ccc(OCC(=O)NCC2(N3CCCCC3)CCCCC2)cc1	0.9	.	.	.	.	.	.
Cc1cc(CNC(=O)C(C)Cc2ccccc2)nn1C (stereo not given)	-0.3	100.9	0.3	-3.9	.	.	.
COc1ccc(-c2ccc3ccccc3n2)cc1	0.5	54.9	23.2	55.0*	17.8	-22.8	-107.3
Cc1cccc(C(=O)N2CCN(Cc3ccc4c(c3)OCO4)CC2)c1	0.8	109.0	-13.3	-6.1	.	.	.
COc1ccc(N2CC(C(=O)NCc3ccco3)CC2=O)cc1 (stereo not given)	0.3	99.7	0.5	9.5	.	.	.
CCOc1ccc(OCC)c(S(=O)(=O)NCc2ccccn2)c1	0.7	104.9	-0.3	-0.9	.	.	.
CCCCCCCc1ccc(-c2ccc(O)cc2)nc1	1.1	56.0	-10.0	53.6*	61.7*	-0.3	-11.7
Cc1ccc(NC(=O)N2CCc3ccccc32)cc1C	-0.2	49.8	7.3	61.9*	14.1	-26.4	-142.9
CC(C)CC(=O)Nc1ccc(-c2cn3ccsc3n2)cc1	-0.1	64.6	-4.3	45.6*	20.4	-20.4	-44.8
CC(=O)n1c2c(c3ccccc31)OC(N)=C(C#N)C2c1ccc(C(C)C)cc1 (stereo not given)	0.9	165.4*	-32.5	-72.9	.	.	.
O=NN(CCc1ccncc1)c1ccc(OCc2ccccc2)cc1	0.8	50.7	24.3	62.6*	57.0*	18.9*	10.8
CN(c1ccc(C(=O)N2CCN(Cc3ccc4c(c3)OCO4)CC2)cc1)S(=O)(=O)c1ccccc1	-2.4	59.9	7.9	48.8*	41.3	11.1	6.1
SMILES	PERK inh	STAT3 act	STAT1 blocker	STAT3 inh-1	STAT3 inh-2	NFkB inh 2	STAT1 inh 2
CCCCNC(=O)CSc1nc(COc2ccccc2)nc2ccccc12	0.5	86.5	13.3	20.1	.	.	.
CN(C)c1ccc(/C=C/c2ccc3ccccc3n2)cc1	0.4	.	.	.	.	.	.
NC(=O)c1c(-c2ccc(Cl)cc2Cl)csc1NC(=O)Cc1ccccc1	-0.3	62.4	11.8	44.4*	72.1*	23.2*	15.6
CCOC(=O)C1=C(Cc2ccc(OC)cc2)C(=O)c2ccccc2C1=O	0.4	65.7	0.5	43.0	.	.	.
COc1ccc(NC(=O)COc2ccc(-c3nn(C)c(=O)c4ccccc34)cc2)cc1	-1.5	94.0	-8.8	13.8	.	.	.
CN(C)c1ccc(-c2n(C)c3ccccc3[n+]2C)cc1	0.4	39.5	18.7	74.4*	64.9*	-6.6	24.3*
O=C(Nc1ccc(SC(F)F)cc1)c1ccc2nccnc2c1	0.7	63.2	-17.4	48.2*	42.0	-17.8	-25.6
Cc1ccc(-c2nc(-c3ccccc3)no2)cc1	2.3	54.5	-34.7	55.1*	39.8	4.6	-48.6
COc1ccc2cc(/C=C/C(=O)c3ccco3)c(Cl)nc2c1	-0.8	108.5	-12.8	-10.0	.	.	.
COc1cccc(OC)c1C(=O)OCC(=O)Nc1cccnc1Cl	1.1	105.8	2.3	-3.0	.	.	.
Nc1ncnc(Nc2ccc(S(N)(=O)=O)cc2)n1	1.7	.	.	.	.	.	.
O=C(O)/C=C/c1nc(-c2ccccc2)n2ccccc12	0.4	90.3	-8.1	10.7	.	.	.
CCN(C(=O)c1ccc(C(C)(C)C)cc1)c1nnc(Cn2nnc3ccccc32)s1	-0.7	27.3	21.7	86.4*	84.5*	30.9*	15.0
CS(=O)(=O)N1CCc2cc(S(=O)(=O)Nc3ccc4c(c3)OCCO4)ccc21	0.5	63.9	27.2	46.0*	36.3	1.8	20.8*
Cc1ccnc(NC(=O)COc2ccccc2[N+](=O)[O-])c1	-0.3	63.7	-12.4	47.6*	17.2	-30.1	-100.7
COC(=O)C1=C(C)NC(C)=C(C(=O)OC)C1c1ccc2ccccc2n1	0.0	99.6	1.9	7.3	.	.	.
Cc1ccc(-c2cnc3c(Cl)c(C)nn3c2)cc1	-0.2	33.1	10.8	82.4*	41.1	21.6*	-44.1
COc1ccc(OC)c(C2=NOC(C(=O)Nc3cc(C)on3)C2)c1 (stereo not given)	-1.2	.	.	.	.	.	.
Cc1ccc(-c2cc(C(=O)OC3CCOC3=O)c3ccccc3n2)c(C)c1 (stereo not given)	2.9*	100.5	-5.2	4.3	.	.	.
O=C(C1CCC1)N1CCc2cc(S(=O)(=O)Nc3ccc4c(c3)OCCO4)ccc21	1.5	49.2	22.3	65.3*	50.4*	7.6	20.6*
CCC(=O)N1CCCc2cc(S(=O)(=O)N3CCN(c4ccccc4F)CC3)ccc21	-0.6	61.9	21.5	52.6*	35.6	11.0	12.5
O=C(O)[C@@H]1CCCC[C@@H]1C(=O)N1CCc2ccccc2C1CN1C(=O)c2ccccc2C1=O (stereo not given in full)	1.8	54.4	23.9	58.6*	52.8*	19.3*	22.5*
COc1ccc(N=C/C=C2\C=C(c3ccccc3)OC(C)(C)O2)cc1	-0.1	63.1	15.7	48.3*	8.0	5.0	6.5
CCOC(=O)/C(C#N)=C/c1c[nH]c2ccccc12	0.4	128.7	-20.5	-33.6	.	.	.
Cc1nc(-c2ccc(NC(=O)CC(C)C)cc2)cs1	0.8	78.9	-32.2	27.3	.	.	.
Cc1ccccc1NC(=O)c1cnc2ccccn2c1=O	-0.6	43.7	16.5	72.3*	36.0	-6.1	-76.8
COc1cc2c(cc1NC(=O)C(C)N1CCN(S(=O)(=O)c3ccc(C)c(C)c3)CC1)oc1ccccc12 (stereo not given)	0.3	102.4	0.9	-2.6	.	.	.
